Assay results from ChEMBL document CHEMBL1157935, “Potent and selective fluoroketone inhibitors of group VIA calcium-independent phospholipase A2” (J Med Chem, 2010).

Tests used:
[1] = target: T1, 85/88 kDa calcium-independent phospholipase A2 (Homo sapiens) (UniProt O60733); experiment: Inhibition of human recombinant group 6A iPLA2 expressed in Sf9 insect cells at 0.091 mol fraction after 30 mins by Dole assay
T1 sequence (whole entry): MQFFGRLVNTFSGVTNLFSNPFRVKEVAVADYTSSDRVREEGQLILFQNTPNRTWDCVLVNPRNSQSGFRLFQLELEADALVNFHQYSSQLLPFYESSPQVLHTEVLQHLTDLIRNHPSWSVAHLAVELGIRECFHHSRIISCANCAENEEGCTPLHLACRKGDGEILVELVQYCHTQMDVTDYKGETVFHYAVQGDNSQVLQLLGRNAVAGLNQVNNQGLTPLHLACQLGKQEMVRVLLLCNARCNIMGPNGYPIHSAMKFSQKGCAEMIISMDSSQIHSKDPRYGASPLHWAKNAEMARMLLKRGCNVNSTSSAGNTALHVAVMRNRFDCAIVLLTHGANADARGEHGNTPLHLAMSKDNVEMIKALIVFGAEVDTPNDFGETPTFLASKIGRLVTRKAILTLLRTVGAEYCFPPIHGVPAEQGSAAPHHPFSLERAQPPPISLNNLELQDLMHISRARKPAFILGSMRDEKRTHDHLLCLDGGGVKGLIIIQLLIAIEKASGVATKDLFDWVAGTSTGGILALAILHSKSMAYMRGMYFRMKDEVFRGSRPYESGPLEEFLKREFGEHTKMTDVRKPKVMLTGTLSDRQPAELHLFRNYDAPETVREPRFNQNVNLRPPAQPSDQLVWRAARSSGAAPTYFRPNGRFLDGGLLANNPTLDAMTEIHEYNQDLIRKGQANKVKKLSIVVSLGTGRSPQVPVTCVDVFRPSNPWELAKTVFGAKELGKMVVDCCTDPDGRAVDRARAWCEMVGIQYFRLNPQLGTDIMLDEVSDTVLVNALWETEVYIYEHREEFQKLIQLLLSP
How it was run: (§1)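 Screen at 0.091 mole fraction (mean, SE, n = 3). XI(50), the inhibitor mole fraction giving 50% inhibition, fitted sigmoidally from typically 7 levels between 0.00091 and 0.091.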

[2] = target: T1, 85/88 kDa calcium-independent phospholipase A2 (Homo sapiens); experiment: Inhibition of human recombinant group 6A iPLA2 expressed in Sf9 insect cells after 30 mins by Dole assay; how it was run: as §1
[3] = target: T2, Phospholipase A2 group V (Homo sapiens) (UniProt P39877); experiment: Inhibition of human group 5 sPLA2 at 0.091 mol fraction after 30 mins
T2 sequence (whole entry): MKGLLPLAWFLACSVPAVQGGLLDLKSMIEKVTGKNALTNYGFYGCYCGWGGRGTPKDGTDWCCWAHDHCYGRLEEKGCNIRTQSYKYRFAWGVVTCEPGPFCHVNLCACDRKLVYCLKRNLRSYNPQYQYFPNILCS
How it was run: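 Inhibitor screened at 0.091 mole fraction of the micelle interface. Average percent inhibition reported (standard error, n = 3); 25% or less inhibition taken as none.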

Homo sapiens [4] = species: Homo sapiens; experiment: Selectivity ratio for inhibition of human recombinant group 6A iPLA2 over inhibition of human group […] cPLA2
How it was run: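 Ratio derived from XI(50) values for the two enzymes, using the modified Dole assay with 14C-labelled PAPC in Triton X-100 mixed micelles. GVIA iPLA2: 400 μM Triton X-100, 98.3 μM PAPC, 1.7 μM 14C-PAPC, 100 mM HEPES pH 7.5, 2 mM ATP, 4 mM DTT. GIVA cPLA2: 400 μM Triton X-100, 97 μM PAPC, 1.8 μM 14C-PAPC, 3 μM PIP2, 100 mM HEPES pH 7.5, 90 μM CaCl2, 2 mM DTT, 0.1 mg/ml BSA. XI(50) comes from a sigmoidal fit of % inhibition versus log mole fraction (typically 7 points, 0.00091–0.091).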

Homo sapiens [5] = species: Homo sapiens; experiment: Selectivity ratio for inhibition of human recombinant group 6A iPLA2 over inhibition of human group 5 sPLA2
[6] = target: T3, Cytosolic phospholipase A2 (Homo sapiens) (UniProt P47712); experiment: Inhibition of human group […] cPLA2 at 0.091 mol fraction after 30 mins by Dole assay
T3 sequence (whole entry): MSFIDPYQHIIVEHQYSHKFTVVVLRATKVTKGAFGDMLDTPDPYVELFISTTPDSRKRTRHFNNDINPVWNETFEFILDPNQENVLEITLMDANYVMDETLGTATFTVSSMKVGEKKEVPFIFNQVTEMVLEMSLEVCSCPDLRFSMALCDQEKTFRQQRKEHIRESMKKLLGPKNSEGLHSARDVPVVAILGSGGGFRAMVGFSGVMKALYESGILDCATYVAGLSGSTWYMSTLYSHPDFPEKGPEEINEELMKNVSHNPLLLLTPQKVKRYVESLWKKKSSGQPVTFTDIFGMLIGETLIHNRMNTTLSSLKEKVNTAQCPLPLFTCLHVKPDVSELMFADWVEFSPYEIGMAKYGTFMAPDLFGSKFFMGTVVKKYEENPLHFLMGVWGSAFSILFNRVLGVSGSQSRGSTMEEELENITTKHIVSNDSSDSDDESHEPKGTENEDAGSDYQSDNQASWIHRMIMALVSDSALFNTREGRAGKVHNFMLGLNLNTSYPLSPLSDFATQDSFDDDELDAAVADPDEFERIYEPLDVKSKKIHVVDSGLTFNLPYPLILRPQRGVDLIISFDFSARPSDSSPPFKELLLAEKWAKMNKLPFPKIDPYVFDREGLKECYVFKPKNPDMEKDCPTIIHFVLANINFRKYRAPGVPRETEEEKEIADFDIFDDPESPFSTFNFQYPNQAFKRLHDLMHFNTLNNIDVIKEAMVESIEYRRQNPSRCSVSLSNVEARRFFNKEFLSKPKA
How it was run: (§2)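 Screened at 0.091 mole fraction (mean, SE, n = 3). XI(50) from % inhibition vs inhibitor mole fraction, typically 7 levels 0.00091–0.091, fitted by symmetrical sigmoidal non-linear regression.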

[7] = target: T3, Cytosolic phospholipase A2 (Homo sapiens); experiment: Inhibition of human group […] cPLA2 after 30 mins by Dole assay; how it was run: as §2

| SMILES | inhibition [1] [%] | XI50 (mole fraction) [2] | inhibition [3] [%] | Ratio (Homo sapiens [4]) | Ratio (Homo sapiens [5]) | inhibition [6] [%] | XI50 (mole fraction) [7] |
| --- | --- | --- | --- | --- | --- | --- | --- |
| O=C(/C=C/c1ccccc1)C(F)(F)C(F)(F)F | 96.4 | 0.0066 | 76.9 |  |  |  |  |
| O=C(C(F)CCCc1ccccc1)C(F)(F)C(F)(F)C(F)(F)F (stereo unspecified) | 100 | 0.0005 | 36.1 | 76 | > 180 | 79.9 |  |
| OC(CCCCc1ccccc1)C(F)(F)C(F)(F)C(F)(F)F (stereo unspecified) | 97 | 0.0258 | 65.8 |  |  | 82 |  |
| O=C(CCCCc1ccc2ccccc2c1)C(F)(F)F | 99.9 | 0.0002 | 36.8 | 195 | > 455 | 80.8 |  |
| O=C(CCCOc1ccccc1)C(F)(F)C(F)(F)F | 99.1 | 0.0036 |  |  |  |  |  |
| O=C(CCCCc1ccccc1)C(F)(F)C(F)(F)F |  | 0.0014 |  |  |  |  |  |
| CCCCCCOc1ccc(CCCCC(=O)C(F)(F)C(F)(F)C(F)(F)F)cc1 | 95.8 | 0.0136 | 76.9 |  |  | 43.7 |  |
| O=C(C(F)CCCc1ccccc1)C(F)(F)F (stereo unspecified) | 97.6 | 0.0025 |  |  |  | 52.1 |  |
| O=C(CCCCCc1ccccc1)C(F)(F)C(F)(F)C(F)(F)F | 98.4 | 0.003 |  |  |  |  |  |
| CCCCCCCC/C=C\CCCCCCCC(=O)C(F)(F)C(F)(F)C(F)(F)F | 80.6 | 0.0574 | 33.9 |  |  | 57 |  |
| O=C(/C=C/C=C/c1ccccc1)C(F)(F)C(F)(F)F | 96 | 0.0313 |  |  |  | 59 |  |
| CCCCCCOc1ccc(CCCCC(=O)C(F)(F)C(F)(F)F)cc1 | 98.3 | 0.0084 | 71.7 |  |  | 76.1 |  |
| OC(CCCCc1ccccc1)C(F)(F)C(F)(F)F (stereo unspecified) | 94.3 | 0.039 | 67.3 |  |  | 44.8 |  |
| O=C(CCCCc1ccc2ccccc2c1)C(F)(F)C(F)(F)C(F)(F)F | 99.7 | 0.001 | 46.3 |  |  | 55.8 |  |
| O=Cc1ccc(CCCCC(=O)C(F)(F)C(F)(F)F)o1 | 84.4 | 0.0262 | 41.9 |  |  |  |  |
| O=C(C(F)CCCc1ccccc1)C(F)(F)C(F)(F)F (stereo unspecified) | 100 | 0.0005 | 39.1 |  |  | 68.4 |  |
| O=C(CCCCc1ccccc1)C(F)(F)C(F)(F)C(F)(F)F | 99.4 | 0.0022 | 61.8 |  |  | 32.6 |  |
| O=C(CCCCc1ccc2ccccc2c1)C(F)(F)C(F)(F)F | 99.8 | 0.0006 | 58.4 |  |  | 77.1 |  |
| CCCCCCCC/C=C\CCCCCCCC(=O)C(F)(F)C(F)(F)F | 95.5 | 0.0192 | 67 |  |  | 41.4 |  |
| CCCCCCCCc1ccc(OCCCC(=O)C(F)(F)C(F)(F)F)cc1 | 99.4 | 0.0024 | 63 |  |  | 88.8 |  |
| O=C(C(F)CCCCc1ccccc1)C(F)(F)F (stereo unspecified) | 98.8 | 0.0013 |  |  |  | 66 |  |
| CCCCCCCCc1ccc(OCCCC(=O)C(F)(F)F)cc1 | 99.4 | 0.0029 | 61.4 |  |  | 91.5 | 0.022 |
